Assay outcomes (PubChem BioAssay)
A selection: hits, their analogues and other compounds. The true share with any hit is near 2.1%.
Phagocyt inh – macrophage phagocytosis inhibition; hit rate 0.07% among 110,000; J774A.1 macrophage IgG-bead phagocytosis, imaging; inhibition, % at 5 µM;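 active means inhibition above the mean of the plate negative controls plus 5 SD, cut at about 13% in these data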;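 further: phagocytic index as fraction of beads internalized from green versus red external bead signal; plate controls were DMSO negative control for no effect and cytochalasin-D positive control for full effect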
Yeast growth inh – reduces growth of yeast BB579 in restrictive medium; hit rate 0.51% among 140,000; S. cerevisiae BB579 growth, OD615, 48 h; inhibition, % at 10 µM;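 active means inhibition above a set limit, 3 SD over the mean compound inhibition, cut at about 44% in these data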
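Test system: DeaD yeast strain BB579 / Buffer or medium: restrictive glucose-based CSMM-D medium / Doses: single 10 µM dose / Schedule: 4 h cell preincubation, 48 h compound exposure, 30 °C humidified / Technique: culture absorbance at 615 nm / Controls: amphotericin B positive control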
MRP1 act – activators of MRP-1. viability increase, % at 10 µM. hit rate 0.61% among 140,000. AID 799. H69AR cells + doxorubicin, viability rescue, CellTiter-Glo;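 active means viability gain under doxorubicin at or above a set limit, the compound median plus 3 SD, cut at about 4.7% in these data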;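 further: MRP-1 overexpressing cells given doxorubicin 25 µM after compound pretreatment; 18-22 h compound pretreatment then 72 h with doxorubicin before readout; 0% = doxorubicin-only wells and 100% = vehicle-treated cells without doxorubicin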
MRP reversal – reverses drug resistance mediated by MRP | differential viability (reversal), % at 10 µM | H69AR cells + 2 uM doxorubicin, CellTiter-Glo, 72 h | hit rate 0.04% among 85,000 | AID 602;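 active means viability drop by adding the cancer drug above about 55%, with treated viability meeting a 40% cutoff, limit read from the data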;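 further: viability without doxorubicin minus viability with 2 µM doxorubicin for each compound; larger differential means the compound sensitizes cells more to doxorubicin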
sdo1 growth – sdo1-depleted yeast growth rescue; S. cerevisiae sdo1-depleted JHY4D growth rescue, OD600 30 h; hits give high values; pdr5 snq2 efflux-pump mutant strain; z-score at 10 µM; hit rate 0.21% among 140,000;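 active means z-score above 3 at both the 24 hr and the 30 hr optical density reads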;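 further: z-score against mean and SD of all compound wells on the same plate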
Yeast life ext – yeast lifespan extension; S. cerevisiae growth with nicotinamide, OD615; deaD strain in restrictive glucose medium; inhibition of the nicotinamide effect, % at 10 µM; hit rate 0.68% among 130,000; AID 775;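 active means inhibition above a set limit, placed 3 SD over the median of all compounds, cut at about 26% in these data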;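 further: 0% = nicotinamide-treated wells and 100% = cells grown without nicotinamide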
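assay system = DeaD-strain S. cerevisiae | buffer or medium = restrictive glucose medium | reagent = 1.5 mM nicotinamide | compound = 10 µM single point, 0.25% DMSO | incubation = 48 h compound exposure at 30 °C, humidified | signal = OD615 measurement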
Numbers without * were called inactive; nt = no result shown.

SMILES	Phagocyt inh	Yeast growth inh	MRP1 act	MRP reversal	sdo1 growth	Yeast life ext
COc1ccc(NS(=O)(=O)c2ccc3nc(COc4ccc5ccccc5c4)[nH]c3c2)cc1	-5.4	-37.7	-0.8	nt	0.12	-3.0
Cc1csc(NC(=O)c2cc3c(C)nn(Cc4ccccc4Cl)c3s2)n1	-1.3	-10.2	5.0*	nt	-1.12	-1.9
CCCCOc1ccc(/C=C/C(=O)Nc2ccc([N+](=O)[O-])cc2C)cc1	-0.9	-6.9	5.8*	nt	0.88	5.4
Cc1cc([N+](=O)[O-])ccc1-c1ccc(C2Nc3ccccc3C(=O)N2O)o1 (configuration not stated)	nt	50.2*	-5.1	nt	0.14	-13.8
CC(C)CN1CN(Cc2ccco2)CNC1=S	8.8	-42.0	2.3	nt	0.8	4.1
CC(=O)NCCC(=O)Nc1nc(-c2cccs2)c(-c2cccs2)s1	2.6	-66.2	0.2	nt	0.39	-0.5
O=C(Nc1ccc2c(c1)OCCO2)NC1(C(F)(F)F)Oc2ccccc2O1	0.2	-49.1	-4.6	-25.6	-1.68	30.2*
COc1ccccc1NC(=O)C1=C(C)Nc2nc(-c3cccs3)nn2C1c1cccc(O)c1 (configuration not stated)	-0.9	-19.3	-1.4	-4.6	0.42	-8.8
Cc1ccc(-c2c(=O)n(OCc3ccccn3)c3ccccc3[n+]2[O-])cc1	1.2	-22.0	0.0	nt	2	54.9
CCOc1ccccc1N(C(=O)c1snc(C(N)=O)c1N)C(C(=O)NCCC(C)C)c1ccco1 (configuration not stated)	-0.4	-38.9	5.3*	-9.7	-1.17	-5.1
CN(C)S(=O)(=O)c1cccc(NC(=O)COc2nc3ccccc3nc2N2CCOCC2)c1	-2.2	-30.0	-2.1	nt	1.3	-3.2
CC(=O)Nc1cccc(Oc2ccc(-c3noc(C)n3)cc2)c1	-1.9	-13.1	-0.9	-28.0	-1.03	-19.0
CCCCCn1c(SCCc2ccccc2)nc2c1c(=O)[nH]c(=O)n2C	2.0	-47.4	0.4	11.3	-0.41	-14.2
COc1cc2c(OC)cccc2cc1C(=O)O	2.2	-10.8	-2.6	4.2	0.94	1.0
O=C(O)c1ccc2nc(-c3ccccc3)sc2c1	-4.0	47.4*	0.3	nt	-0.12	-7.9
Cc1ccc(/C=N/NC(=O)CSCc2ccc(Cl)cc2)cc1	-1.4	-5.2	6.3*	nt	-1.44	-8.2
CCC(C)NC(=O)CS(=O)Cc1nc(-c2ccccc2C)oc1C (configuration not stated)	-0.8	47.1*	-0.6	2.5	0	-0.5
Cc1ccc(Nc2cc(C)nn2-c2nc(C)cc(C)n2)cc1	0.2	24.6	0.7	-6.8	-1.22	-10.3
CCOC(=O)NC(=O)/C(C#N)=N\Nc1ccc(Cl)cc1	0.3	-29.7	-0.4	10.9	-0.14	-3.4
CC(=O)C1=C(C)NC(SCc2cccc([N+](=O)[O-])c2)=C(C#N)C1c1ccco1 (configuration not stated)	0.6	-48.4	-1.4	nt	0.37	-10.5
COc1ccc(/C=C2\SC(=S)N(CCCC(=O)Nc3ccccn3)C2=O)cc1OC	2.1	-18.2	-2.6	nt	-0.27	-1.9
CC(=O)O/N=C/c1c(N2CCOCC2)n(C)c2ccccc12	nt	78.7*	-5.5	nt	-1.23	-9.5
COC(=O)c1cnn(-c2cc(Oc3ccccc3)ncn2)c1N	-0.8	-16.9	5.7*	nt	-0.99	-2.2
CCC1(c2ccc(Cl)cc2)NC(=S)N(c2ccc(C)cc2)N1 (configuration not stated)	nt	-52.3	-2.6	nt	-1.18	-2.9
CCCS(=O)(=O)c1c(S(=O)(=O)CCC)c2cnccn2c1C(=O)c1ccc(Cl)cc1	1.6	-18.0	-1.4	4.2	14.9*	-4.0
SMILES	Phagocyt inh	Yeast growth inh	MRP1 act	MRP reversal	sdo1 growth	Yeast life ext
O=C(c1ccc(COc2ccc(Br)cc2)o1)N1N=C(C(F)F)CC1(O)C(F)F (configuration not stated)	-5.9	-6.8	5.5*	nt	-1.74	4.4
Cc1ccc(NC(=O)CC2COc3ccccc3O2)cc1 (configuration not stated)	nt	-15.8	0.5	25.8	-0.64	-27.9
CCOc1ccc(C(=O)NC2CCN(C(=O)N3CCCC3)CC2)cc1	nt	-19.4	2.0	25.3	0.83	nt
CNCCc1ccccn1	nt	-6.0	-0.5	nt	0.2	6.1
Cc1ccc2c(c1)N(CC(=O)OC(CC(C)C)C(=O)NC1CCCC1)C(=O)CO2 (configuration not stated)	1.3	-8.8	-0.1	3.0	-0.77	-2.9
Nc1nonc1C(=O)NCCN=Cc1cc(Cc2ccccc2)cc(Br)c1O	0.3	99.4*	-0.7	14.7	-1.75	-11.9
Cn1c(-c2ccc(F)cc2)cnc1NCc1ccc(F)cc1	1.2	-58.5	-1.4	3.0	0.2	9.4
N#Cc1ccccc1Cn1cc(/C=C/[N+](=O)[O-])c2ccccc21	nt	-2.2	-4.9	nt	-1.07	34.5*
Cc1cc(C)c2c(C)nn(C3CCCCC3)c2n1	-0.2	-22.3	-2.2	-8.5	0.46	-19.2
Cc1noc(/C=C/N(C)C)c1S(=O)(=O)N1CCCC(C(=O)NC2CCCCC2C)C1 (configuration not stated)	0.5	-3.6	8.6*	-5.7	0.2	-7.8
O=C(O)c1ccc(NC(=S)Nc2ccccc2)cc1	-2.9	17.1	-3.6	nt	-0.21	37.2*
COc1ccc(-c2cc(C(F)(F)F)nc(S(C)(=O)=O)n2)cc1	-1.6	-34.6	0.8	nt	-2.49	85.1*
CC(C)C(OC(=O)CN1C(=O)COc2ccccc21)C(=O)NC1CCCC1 (configuration not stated)	1.0	-7.8	1.2	-8.3	0.12	33.8*
Cc1cccc(C)c1OCC(=O)Nc1oc(-c2ccccc2)c(-c2ccccc2)c1C#N	nt	nt	nt	-19.7	nt	nt
CCOC(=O)c1cccc(NC(=O)C(C)N2C(=O)c3ccccc3C2=O)c1 (configuration not stated)	-0.8	-54.9	0.5	9.8	0.63	-6.4
CCn1c(COc2cccc3cccnc23)nnc1SCC(=O)O	-0.6	-9.4	-1.3	-2.8	1.59	-8.5
CC(C)(C)C1=CC(=O)C(=O)C(C(C)(C)C)=C1	-0.8	-43.6	-4.9	nt	-1.06	40.3*
COc1cc(/C=C(\NC(=O)c2ccccc2)C(=O)NCC(=O)O)c([N+](=O)[O-])cc1OC	3.8	-20.2	-1.4	nt	1.36	4.4
O=C(NCc1ccc(Cl)cc1)C(=O)NCC1OCCN1S(=O)(=O)c1cccs1 (configuration not stated)	nt	-33.0	4.1	nt	-0.04	0.3
CCc1nnc(NS(=O)(=O)c2ccc(N=Cc3c(C)[nH]n(-c4ccc(C)c(C)c4)c3=O)cc2)s1	-1.0	-32.7	-0.1	nt	-0.59	6.5
Cc1cc(-c2n[nH]c(=S)n2/N=C/c2cc([N+](=O)[O-])ccc2Cl)n[nH]1	-5.5	96.5*	-4.3	nt	0.52	4.6
O=C(Nc1nc(-c2cccs2)c(-c2cccs2)s1)C1(c2ccccc2)CC1	-15.7	-39.4	5.2*	nt	0.04	-6.3
C=CCn1c(SCC(=O)NCc2ccco2)nc2sc3c(c2c1=O)CCC3	0.5	-11.9	-2.4	0.9	0.04	-3.7
Cn1c(N)c(C(=O)COC(=O)c2cc(C3CC3)nc3ccccc23)c(=O)n(Cc2ccccc2)c1=O	nt	-32.0	5.3*	nt	-0.04	16.5
COc1ccccc1-c1nnc(SC2CCc3ccccc3NC2=O)s1 (configuration not stated)	nt	-42.1	6.3*	1.0	-1.47	nt
O=C(/C(=C/O)N=Nc1ccccc1)c1ccncc1	-1.0	88.1*	6.3*	0.4	-0.25	-10.5
CCOc1ccc(C(=O)Nc2cnn(Cc3ccc(Cl)c(Cl)c3)c2)cc1	nt	8.0	-0.5	nt	-0.54	-11.2
